Bioassay records deposited in PubChem BioAssay by several laboratories.
Plk1 PBD FP – blocks phosphopeptide binding to human Plk1 polo box domain. AID 693. inhibition, %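 (tested at about 20 µM)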. P53350. actives 0.13% (n = 97,000). Plk1 PBD phosphopeptide binding, fluorescence polarization; in the data active = inhibition above about 34%, passing the limit was not always enough
LYP act – activators of human LYP (PTPN22) phosphatase; recombinant LYP, DiFMUP fluorescence; 0 = plate median, 100 = signal doubled; AID 697; actives 0.11% (n = 96,000); activation, % at 2 µM; Q9Y2R2;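 active = activation at 2 µM above a set limit, the mean plus 5 SD, cut at about 37% in these data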
PTPN22 inh 2 – LYP (human) phosphatase inhibition. Q9Y2R2. recombinant LYP catalytic domain, DiFMUP fluorescence. inhibition, % at 2 µM. actives 0.21% (n = 96,000). AID 640;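 active = inhibition at 2 µM at or above a set limit, the screen mean plus 3 SD, cut at about 24% in these data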;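 also: 0% = DMSO with enzyme and 100% = enzyme fully blocked by orthovanadate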
PLK1 inh – inhibitors of human PLK1 kinase; P53350; recombinant PLK1 kinase, TR-FRET peptide phosphorylation; inhibition, % at 10 µM; actives 0.53% (n = 97,000); AID 619;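 active = inhibition of 50% or more in the single-concentration screen; inactive = inhibition below 50%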;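 also: 0% = DMSO max control and 100% = H-89 dihydrochloride min control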
hDAT+cocaine – human DAT dopamine uptake with cocaine, either direction; Q01959; LLC-PK1 hDAT cells, [14C]-dopamine uptake with cocaine IC80; actives deviate in either direction; B-score at 10 µM; actives 1.3% (n = 110,000); AID 449768;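 active = Z score or B-score, a plate-position-corrected score, falls beyond the plate's 99.7% confidence bounds, in either direction; inactive = both scores lie inside the 99.7% bounds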;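 also: scored against the spread of the other compound wells on the same plate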
Rev-RRE block – HIV Rev-RRE protein-RNA interaction inhibition. AID 704. inhibition, % at 8 µM. actives 0.79% (n = 97,000). Rev peptide-RRE RNA binding, FRET. P05866;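 active = inhibition above the screen-wide mean plus 3 SD, cut at about 35% in these data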;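 also: 0% = median DMSO wells and 100% = median Neomycin B control wells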
Target sequence (P05866 whole entry, looked up): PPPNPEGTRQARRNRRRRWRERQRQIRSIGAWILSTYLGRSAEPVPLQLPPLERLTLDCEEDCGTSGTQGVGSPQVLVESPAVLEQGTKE
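Probe or stimulus: fluorescein-Rev peptide as binding partner; assay system: Cy5-tagged RRE RNA duplex with fluorescein-tagged Rev peptide; timing: 5 min compound–RNA preincubation, then 15 min with peptide, 25 °C; medium: HEPES pH 7.5 buffer with KCl, MgCl2, NaCl and EDTA; signal: fluorescein-to-Cy5 FRET, 480 nm excitation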
* marks the source's active call; other numbers are inactive results; . = no result shown; [ ] = another dose, or the depositor's remark. Hits are enriched below; roughly 2.7% of the tested compounds scored in any of these assays.

SMILES	Plk1 PBD FP	LYP act	PTPN22 inh 2	PLK1 inh	hDAT+cocaine	Rev-RRE block
O=c1[nH]c(=O)n(Cc2ccco2)c2c1C(C(F)(F)F)(C(F)(F)F)N=C(Cc1ccccc1)N2	7	-5	6	-4	0.099	7
Cc1ccc(Cl)cc1NC(=O)CC1NCCNC1=O (stereo not given)	-15	4	-4	-10	-0.048	5
N#Cc1cc2c(nc1SCC(=O)Nc1sc3c(c1C#N)CCC3)CCCCCC2	-19	-12	14	1	2.6*	8
CCOC(=O)C1CCCn2c1nc1sc3c(c1c2=O)CCCC3 (stereo not given)	-4	-2	1	-10	-0.89	-2
CC(C)NC(=O)c1sc2nc3c(c(-c4cccs4)c2c1N)CN(C)CC3	-27	-7	7	-8	-2	15
COC(=O)c1ccc(OC(=O)c2ccco2)cc1	10	-6	5	15	-7.5*	5
CCc1nnc(NC(=O)CSc2nnc(-c3c[nH]c4ccccc34)n2CC)s1	15	0	-3	-8	0.9	6
CN(CCOc1ccc(-c2ccn(S(=O)(=O)c3cccc4ccccc34)n2)cc1)c1ccccn1	-1	-7	10	-7	-8.3*	6
COc1ccc(Oc2ncnc3c2oc2ccc(Br)cc23)cc1	.	.	.	.	-7.4*	.
COCCCNC(=O)/C=C/c1ccc(Cl)cc1Cl	14	3	0	-1	1.7	2
CC(=O)Nc1nnc(SCC(=O)NCCOc2ccccc2)s1	-17	0	-2	-12	-8*	3
O=C(CN(Cc1ccccc1F)S(=O)(=O)c1ccc(Cl)cc1)NCCCO	-7	-2	-1	-14	0.067	2
N#Cc1cccc(NC(=O)CSc2ccc3c4c(cccc24)C(=O)c2ccccc2-3)c1	-14	-9	11	-21	-0.34	115*[fluorescence artefact?]
Nc1cc2c([N+](=O)[O-])cccc2o1	-9	4	-4	16	-0.34	51*
O=C(Nc1cc(C(F)(F)F)cc(C(F)(F)F)c1)c1ccc(Cn2cc(C(F)(F)F)ccc2=O)cc1	4	0	3	-3	.	13
COCCn1c(CN2CC(C)CC(C)C2)nc2c1c(=O)n(C)c(=O)n2C (stereo not given)	6	.	.	68*	0.079	0
CCCCCCc1cc2cc(-c3nnc(-c4ccccc4OC)o3)c(=O)oc2cc1O	-202	-46	46*	-3	0.4	143*[fluorescence artefact?]
O=C1c2ccccc2C(=O)N1Cc1cc(-c2ccc(Cl)cc2)no1	-3	.	.	-6	-0.032	5
CCc1c(O)cc2n(c1=O)-c1ccc(Cl)cc1C2(C)C	7	3	-2	9	-0.23	-1
O=C(Nc1c(C(=O)O)[nH]c2ccccc12)NC1CCCCC1	17	-6	10	-6	-2.1*	5
C=C1CCN([C@@H](Cc2ccccc2)C(=O)NCCCc2ccccc2)S(=O)(=O)c2ccccc21	.	.	.	.	1	.
Cc1nc(N2CCC(C)CC2)c2nnn(Cc3ccccc3)c2n1	23	7	-9	-11	3.1*	2
O=C1c2cccc3c(O)ccc(c23)C(=O)N1Cc1ccccc1	-167	4	-6	-14	-0.19	131*[fluorescence artefact?]
Cc1ccccc1NC(=O)CSc1nc(N)c(C#N)cc1C#N	-6	2	1	30	-0.51	14
Cn1c(-c2ccc(C=O)s2)nc2c3ccccc3c3ccccc3c21	-25	-16	18	-21	1	81*
SMILES	Plk1 PBD FP	LYP act	PTPN22 inh 2	PLK1 inh	hDAT+cocaine	Rev-RRE block
COC(=O)c1cc(OC)c(OC)cc1NC(=O)c1oc2ccccc2c1C	3	4	-7	-8	.	3
COc1cccc(SCc2noc(C(=O)NCC3CC3)c2C(=O)NCC2CC2)c1	.	.	.	.	1.4	.
Cc1ccc(-c2nc(CS(=O)CC(=O)NC3CCC(C)CC3)c(C)o2)cc1 (stereo not given)	14	.	.	65*	0.62	1
COc1ccc2c(c1)c(=O)oc1cc(OCC(=O)N3CCCC(C)C3)ccc12 (stereo not given)	5	-11	7	-9	-2.5*	2
Cc1ccnc(NS(=O)(=O)c2ccc(NC(=O)C34CC5CC(C)(CC(C)(C5)C3)C4)cc2)n1	13	-5	4	-14	2.8*	2
CC1=CC(C)=Nc2ccccc2N1	-1	-3	5	-2	-0.15	47*
CCCCN1CC[C@H]2C=CC[C@@H](C(=O)NCCc3ccccc3)[C@H]2C1=O	.	.	.	.	2.5	.
O=C(NCc1cccs1)C1CCCN(c2nc3ccccc3o2)C1 (stereo not given)	-3	2	-5	-4	0.63	8
c1ccc(C2[C@H]3CN(CC4CCCCC4)[C@H](c4ccccc4)C34CC2(c2cccnc2)C4)cc1 (stereo not given in full)	.	.	.	.	0.88	.
CC(=O)c1ccc(OCC(O)CN2CCN(Cc3ccccc3)CC2)cc1 (stereo not given)	0	.	.	65*	-0.04	0
OCCCc1nc2n(n1)C(c1cccs1)C=C(c1ccccc1)N2 (stereo not given)	-56	1	-2	-5	0.9	137*[fluorescence artefact?]
COc1ccc2[nH]c(C)c(C(=O)CN3CCc4cc(OC)c(OC)cc4C3)c2c1	-3	-1	1	-5	0.15	5
Cc1onc(-c2ccccc2Cl)c1C(=O)Nc1nnc(-c2ccc(Br)cc2)s1	-23	-7	5	-31	0.032	9
CC(C)(C)n1nc2c(c1NC(=O)c1cccc(C(F)(F)F)c1)CS(=O)C2 (stereo not given)	10	11	-11	-3	-0.75	4
COc1ccc(-c2nc(CS(=O)CC(=O)NCCCN3CC(C)CC(C)C3)c(C)o2)cc1OC (stereo not given)	3	-6	4	-5	-1	1
Cc1ccc(-c2ccc(OCC(=O)N3CCOCC3)cc2)cc1	-8	3	-1	-1	0.17	2
Cc1ccccc1N1C(=O)c2cccc3c(N(C)CCO)ccc(c23)C1=O	-26	-2	-1	-33	-0.086	125*[fluorescence artefact?]
Cc1ccc2nc(NC(=O)c3cccs3)sc2c1	.	.	.	.	0.77	.
Cc1cccc(N(CC(=O)NC2CCCCC2)C(=O)CCCC(=O)Nc2ccccn2)c1	-6	1	0	-6	2.2*	2
COc1ccc2cc3cc(C(=O)NCc4ccc5c(c4)OCO5)oc3nc2c1	-13	5	-5	-5	0.1	3
Cc1ccc(-c2nc(C3CCCN(S(=O)(=O)c4ccc(C)cc4)C3)no2)cc1 (stereo not given)	-28	.	.	67*	2.5	7
CCNC(=S)NNC(=O)c1cc(C2CC2)nc2ccccc12	-12	-9	12	-6	.	7
CC(C)(C)CN1C(N)=NC[C@@H]1Cc1ccccc1	.	.	.	.	-2.7*	.
